Data on 26 compounds can be found in ChEMBL document CHEMBL3763134, “Arylpiperidines as a new class of oxidosqualene cyclase inhibitors” (Eur J Med Chem, 2016).

The nature of assay [1]: Cytotoxicity against human HL60 cells after 24 hrs by MTT assay. Format: cell-based. Particulars: HL-60, 24 h. The method, boiled down: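 MTT assay on human leukaemia HL-60 cells, following Mosmann; cisplatin as reference; triplicate experiments.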
(Formazan colour is commonly taken as a measure of viable cells.)

The nature of assay [2]: Inhibition of Trypanosoma cruzi OSC expressed in recombinant Saccharomyces cerevisiae SMY8 using [14C]-(3S)-2,3-oxidosqualene as substrate. The essentials:
(§1)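 Homogenates of yeast cultures (SMY8 expressing human or T. cruzi OSC; wild-type S. cerevisiae FL100) incubated with radiolabelled 2,3-oxidosqualene at increasing inhibitor concentrations; IC50 as mean of two separate experiments, each in duplicate.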

The next assay has as its target T1, Lanosterol synthase (Homo sapiens, UniProt P48449).
T1 sequence (P48449 whole entry): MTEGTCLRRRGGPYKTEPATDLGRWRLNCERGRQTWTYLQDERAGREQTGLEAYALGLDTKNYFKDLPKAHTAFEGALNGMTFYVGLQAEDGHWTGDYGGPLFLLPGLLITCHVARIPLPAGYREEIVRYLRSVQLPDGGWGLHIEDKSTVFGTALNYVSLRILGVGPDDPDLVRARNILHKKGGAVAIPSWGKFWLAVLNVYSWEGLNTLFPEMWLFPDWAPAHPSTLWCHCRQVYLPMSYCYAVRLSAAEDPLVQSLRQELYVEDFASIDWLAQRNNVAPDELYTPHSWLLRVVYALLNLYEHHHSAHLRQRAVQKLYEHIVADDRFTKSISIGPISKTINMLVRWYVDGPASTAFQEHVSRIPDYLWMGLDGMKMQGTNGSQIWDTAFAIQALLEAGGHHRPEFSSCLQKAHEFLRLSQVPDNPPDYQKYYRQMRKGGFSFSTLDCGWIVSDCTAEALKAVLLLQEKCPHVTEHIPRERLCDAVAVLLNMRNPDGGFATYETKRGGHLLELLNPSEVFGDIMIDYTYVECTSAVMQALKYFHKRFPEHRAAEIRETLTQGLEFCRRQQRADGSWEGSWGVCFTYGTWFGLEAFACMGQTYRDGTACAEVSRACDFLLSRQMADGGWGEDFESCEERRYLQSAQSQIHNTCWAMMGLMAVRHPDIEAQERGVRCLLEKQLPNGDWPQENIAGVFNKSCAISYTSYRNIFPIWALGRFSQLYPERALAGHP
Briefly: Inhibition of human OSC expressed in recombinant Saccharomyces cerevisiae SMY8 using [14C]-(3S)-2,3-oxidosqualene as substrate. The essentials: as §1

Assay [3] addresses T2, Lanosterol synthase (Homo sapiens) (UniProt P48449).
T2 sequence (whole entry): T1 sequence (P48449 whole entry)
Briefly: Inhibition of OSC in human HL60 cells assessed as accumulation of 2,3-oxidosqualene by GC-MS method. Particulars: HL-60. The format is cell-based. The method, boiled down:
(§2)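 Qualitative whole-cell screen: human HL-60 cells incubated with compound, then lysed and extracted; sterol pattern analysed by GC-MS. Enzyme target assigned from characteristic precursor accumulation: 2,3-oxidosqualene for OSC, 7-dehydrocholesterol for dehydrocholesterol reductase.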

Assay [4] can be described thus: Inhibition of Saccharomyces cerevisiae FL100 wild type OSC using [14C]-(3S)-2,3-oxidosqualene as substrate. The essentials:
as §1

The next assay has as its system HL-60. Briefly: Inhibition of total cholesterol biosynthesis in human HL60 cells assessed as incorporation of 2-13C-acetate by GC-MS analysis. The format is functional, cell-based. The method, boiled down:
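HL-60 cells incubated with inhibitor in presence of 2-13C-acetate; newly made 13C-labelled cholesterol distinguished from unlabelled pre-existing cholesterol by GC-MS after extraction; IC50 for total cholesterol biosynthesis derived; triplicate experiments.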

Another assay concerns Saccharomyces cerevisiae. Briefly: Inhibition of ergosterol biosynthesis in Saccharomyces cerevisiae DSM 1333 at 0.2 to 0.5 times MIC after 48 hrs by GC-MS analysis. Format: functional, organism-based. The essentials:
(§3)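 Whole-cell sterol-pattern assay analogous to the cholesterol one, run on S. cerevisiae, Yarrowia lipolytica and Candida glabrata; accumulation of precursor sterols and cellular ergosterol content followed.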

The next assay relates to Yarrowia lipolytica. Briefly: Inhibition of ergosterol biosynthesis in Yarrowia lipolytica DSM 1345 at 0.2 to 0.5 times MIC after 48 hrs by GC-MS analysis. The format is functional, organism-based. The method, boiled down: as §3
The test system of the next assay is Nakaseomyces glabratus. Briefly: Inhibition of ergosterol biosynthesis in Candida glabrata DSM 11226 at 0.2 to 0.5 times MIC after 48 hrs by GC-MS analysis. Format: functional, organism-based. The method, boiled down:
as §3

Assay [5] is described as follows: Inhibition of Saccharomyces cerevisiae OSC expressed in recombinant Saccharomyces cerevisiae SMY8 using [14C]-(3S)-2,3-oxidosqualene as substrate.
In assay [6] the target is T3, 7-dehydrocholesterol reductase (Homo sapiens) (UniProt Q9UBM7).
T3 sequence (whole entry): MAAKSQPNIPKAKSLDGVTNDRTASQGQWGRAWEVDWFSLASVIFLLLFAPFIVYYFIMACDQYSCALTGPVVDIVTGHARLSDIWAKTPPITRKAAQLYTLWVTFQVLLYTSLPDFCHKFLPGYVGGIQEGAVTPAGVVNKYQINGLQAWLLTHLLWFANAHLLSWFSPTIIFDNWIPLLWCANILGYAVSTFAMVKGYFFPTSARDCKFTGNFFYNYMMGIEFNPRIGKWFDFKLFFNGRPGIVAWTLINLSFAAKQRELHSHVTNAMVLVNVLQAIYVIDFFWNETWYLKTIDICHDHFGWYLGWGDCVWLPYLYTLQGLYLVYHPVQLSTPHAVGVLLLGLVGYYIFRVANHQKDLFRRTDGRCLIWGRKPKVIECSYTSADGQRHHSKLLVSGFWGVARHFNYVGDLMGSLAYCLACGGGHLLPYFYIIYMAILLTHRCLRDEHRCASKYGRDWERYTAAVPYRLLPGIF
Kind of assay: Inhibition of 7-dehydrocholesterol reductase in human HL60 cells assessed as accumulation of 7-dehydrocholesterol by GC-MS method. Format: cell-based. Particulars: HL-60. The method, boiled down:
as §2

Active and inactive are the calls of the source. The rule behind the calls is not given here.

As usually defined, the IC50 is the concentration needed to halve the response being measured. For the compound `CC(C)CCN(C)Cc1ccc(C2CCCN(C)C2)cc1` (racemic), the IC50 in assay [1] was above 50 µM.
As to `CN(C/C=C/c1ccccc1)Cc1ccc(C2CCCN(C)C2)cc1` (configuration not stated), the IC50 in assay [2] was above 10 µM; at Lanosterol synthase, 2.06 µM; in assay [4], above 10 µM; with HL-60, 1.1 µM; in assay [1], above 50 µM. The inhibition entry in assay [3] is “Active”.
Consider `CN(Cc1ccc(Cl)cc1)Cc1ccc(-c2cccnc2)cc1`, for which half-maximal inhibition in assay [1] (IC50) was put at 21 µM.
`CN(CCCc1ccccc1)Cc1ccc(C2CCCN(C)C2)cc1` (racemic): the inhibition result in assay [3] is “Active”. Further, the IC50 in assay [1] is above 50 µM.
For the compound `CN1CCC=C(c2ccc(CN(C)Cc3ccc4ccccc4c3)cc2)C1`, the IC50 in [2] was above 10 µM; at Lanosterol synthase, above 10 µM; in assay [4] it was above 10 µM; in the assay on HL-60 it was 0.37 µM; in [1], above 50 µM. Further, the inhibition result in the assay with Saccharomyces cerevisiae, in the assay with Yarrowia lipolytica and in the assay with Nakaseomyces glabratus was “inactive” throughout. For the same compound, in [3], the inhibition entry is “Active”.
Compound `CN(C/C=C/c1ccccc1)Cc1ccc(-c2cccnc2)cc1` yielded an IC50 in assay [1] of 44 µM.
For the compound `CN(Cc1ccc(C2CCCN(C)C2)cc1)Cc1ccc2ccccc2c1` (racemic), the IC50 was above 10 µM in assay [2]; 8.51 µM at Lanosterol synthase; above 10 µM in [4]; 1.32 µM with HL-60; 40 µM in assay [1]. The inhibition result in [3] was “Active”.
With `C=CCN(C)CCCCCCOc1ccc(C(=O)c2ccc(Br)cc2)c(F)c1`, the IC50 in [5] stood at 0.9 µM; in the assay with HL-60, 0.092 µM; in [1], 8 µM. The inhibition result in assay [3] was “Active”.
On to `CN1CCC=C(c2ccc(CN(C)C/C=C/c3ccccc3)cc2)C1`, for which the IC50 in assay [2] was above 10 µM; at Lanosterol synthase it was 5.28 µM; in assay [4], above 10 µM; in the assay with HL-60, 0.68 µM; in assay [1], above 50 µM. The inhibition entry in the assay on Saccharomyces cerevisiae, with Yarrowia lipolytica and in the assay with Nakaseomyces glabratus was “inactive” in each case. The inhibition entry in assay [3] is “Active”.
Consider `CN1CCC=C(c2ccc(CN(C)C/C=C/c3ccc([N+](=O)[O-])cc3)cc2)C1`, for which the inhibition result with Saccharomyces cerevisiae, in the assay with Yarrowia lipolytica and in the assay on Nakaseomyces glabratus was “inactive” in each case. For the same compound, the inhibition entry in assay [3] was “Active”. Besides, the IC50 in the assay on HL-60 is 1.28 µM; in assay [1], above 50 µM.
As to `CN(C)Cc1ccc([C@H]2CC[C@H](N(C)C(=O)c3ccc(Cl)cc3)CC2)cc1`, the inhibition result in [3] was “Active”. Also, the IC50 is 0.31 µM in the assay on HL-60 and above 50 µM in assay [1].
As to `CN1CCC(c2ccc(CN(C)Cc3ccc(Cl)cc3)cc2)CC1`, the IC50 in assay [2] is above 10 µM; on Lanosterol synthase it was 0.51 µM; in assay [4], 4.83 µM; with HL-60, 0.26 µM; in [1] it was above 50 µM. For the same compound, the inhibition result in the assay on Saccharomyces cerevisiae, with Yarrowia lipolytica and in the assay with Nakaseomyces glabratus was “inactive” each time. Moreover, in assay [3], the inhibition result was “Active”.
`CN1CCCC(c2ccc3c(c2)CCC3N(C)Cc2ccc(Cl)cc2)C1` (racemic): the IC50 in assay [2] was above 10 µM; at Lanosterol synthase it was 4.22 µM; in assay [4], above 10 µM; with HL-60 it was 0.14 µM; in assay [1], above 50 µM. Besides, the inhibition entry in the assay on Saccharomyces cerevisiae, in the assay on Yarrowia lipolytica and with Nakaseomyces glabratus was “inactive” throughout. Also, the inhibition entry in assay [3] is “Active”.
The compound `CN1CCC=C(c2ccc(CN(C)Cc3ccccc3)cc2)C1` gave an IC50 in assay [1] above 50 µM.
In the case of `CN(Cc1ccc(Cl)cc1)Cc1cn(C2CCCN(C)C2)nn1` (racemic), the inhibition entry in [6] was “Active”. This compound came in with an IC50 in assay [1] above 50 µM.
`CC(C)CCN(C)Cc1ccc(C2=CCCN(C)C2)cc1` registered an IC50 in assay [1] above 50 µM.
Consider `CC(C)CCCN(C)Cc1ccc(C2CCCN(C)C2)cc1` (racemic), for which the IC50 in [1] was above 50 µM.
Regarding `CN1CCC=C(c2ccc(CN(C)CCCc3ccccc3)cc2)C1`, the inhibition entry in the assay on Saccharomyces cerevisiae, in the assay with Yarrowia lipolytica and in the assay on Nakaseomyces glabratus was “inactive” throughout. Moreover, the inhibition entry in assay [3] was “Active”. This compound also showed an IC50 in assay [1] above 50 µM.
Turning to `CN1CCC=C(c2ccc(CN(C)Cc3ccc([N+](=O)[O-])cc3)cc2)C1`, the inhibition result in the assay with Saccharomyces cerevisiae, in the assay on Yarrowia lipolytica and in the assay on Nakaseomyces glabratus was “inactive” throughout. The inhibition result in assay [3] was “Active”. Moreover, the concentration for half-maximal inhibition (IC50) in the assay with HL-60 worked out at 2.29 µM; in assay [1], 28 µM.
For `COC(=O)c1ccc(CN(C)Cc2ccc(C3=CCCN(C)C3)cc2)cc1`, the IC50 in assay [1] was above 50 µM.
The same measure, in the same setting: under `CC(C)CN(C)Cc1ccc(C2=CCCN(C)C2)cc1` stands above 50 µM; under `COc1ccc(CN(C)Cc2ccc(C3=CCCN(C)C3)cc2)cc1`, above 50 µM.
The same measure, in the same setting: to `CC(C)CN(C)Cc1ccc(C2CCCN(C)C2)cc1` (racemic) belongs above 50 µM.
Consider `CN(Cc1ccc(Cl)cc1)Cc1ccc(C2CCCN(C)C2)cc1` (configuration not stated), for which the IC50 in assay [2] was above 10 µM; on Lanosterol synthase, 2.06 µM; in assay [4] it was above 10 µM; in the assay on HL-60, 1.29 µM; in assay [1], above 50 µM. Besides, in [3], the inhibition entry is “Active”.
Regarding `CN1CCC=C(c2ccc(CN(C)Cc3ccc(Cl)cc3)cc2)C1`, the IC50 in assay [2] was above 10 µM; on Lanosterol synthase, 2.51 µM; in assay [4] it was 6.35 µM; in the assay with HL-60 it was 2.14 µM; in [1], above 50 µM. Further, the inhibition entry with Saccharomyces cerevisiae, in the assay on Yarrowia lipolytica and in the assay with Nakaseomyces glabratus was “inactive” each time. For the same compound, in assay [3], the inhibition entry is “Active”.
For `CC(C)CCCN(C)Cc1ccc(C2=CCCN(C)C2)cc1`, in assay [1], the IC50 is above 50 µM.
